Data taken from ChEMBL document CHEMBL1275561, “In vitro activities of doripenem, a new broad-spectrum carbapenem, against recently collected clinical anaerobic isolates, with emphasis on the Bacteroides fragilis group” (2008).
Values after ≈ are worked out from the molar mass of the structure shown.

How the values were obtained:
Type in all cases: functional
Clostridioides difficile = experiment: Antimicrobial activity against Clostridium difficile by agar dilution method
Clostridium perfringens = experiment: Antimicrobial activity against Clostridium perfringens by agar dilution method
[Clostridium] innocuum [1] = Antimicrobial activity against Clostridium innocuum by agar dilution method
[Clostridium] innocuum [2] = Antimicrobial activity against Clostridium innocuum assessed as resistant isolates by agar dilution method; details: pooled result: one value given for 4 cell lines, strains, targets or settings
[3] = system: Clostridium paraputrificum; experiment: Antimicrobial activity against Clostridium paraputrificum by agar dilution method
Clostridium subterminale = experiment: Antimicrobial activity against Clostridium subterminale by agar dilution method
Clostridium tertium = experiment: Antimicrobial activity against Clostridium tertium by agar dilution method
Finegoldia magna [4] = experiment: Antimicrobial activity against Finegoldia magna by agar dilution method
Method in brief: (§1)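 Gram-positive anaerobes were tested by CLSI agar dilution on brucella agar enriched with 5% lysed defibrinated sheep blood and 1 μg/ml vitamin K1. Inoculum was log-phase growth at 0.5 McFarland, about 10^5 CFU/spot by replicator. Incubation was anaerobic, 37°C, 48 h. MIC was the lowest concentration with a marked growth change versus the drug-free plate. Eubacterium lentum ATCC 43055 was the control, and tests were repeated if it fell outside the CLSI range.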

Finegoldia magna [5] = experiment: Antimicrobial activity against Finegoldia magna assessed as resistant isolates by agar dilution method
Method in brief: (§2)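 Agar dilution following CLSI on brucella agar with 5% lysed defibrinated sheep blood and 1 μg/ml vitamin K1, plates made on test day. Log-phase cells at 0.5 McFarland, about 10^5 CFU/spot by Steers replicator, 48 h anaerobic at 37°C. MIC read as the lowest concentration causing a marked growth change versus control. Resistance counted by CLSI anaerobe breakpoints. Eubacterium lentum ATCC 43055 served as control.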

[6] = system: Peptoniphilus asaccharolyticus; experiment: Antimicrobial activity against Peptoniphilus asaccharolyticus by agar dilution method; method in brief: as §1
[7] = system: Peptoniphilus asaccharolyticus; experiment: Antimicrobial activity against Peptoniphilus asaccharolyticus assessed as resistant isolates by agar dilution method; details: pooled result: one value given for 4 cell lines, strains, targets or settings; method in brief: as §2
Parvimonas micra = experiment: Antimicrobial activity against Micromonas micros by agar dilution method; method in brief: as §1
Anaerococcus prevotii = experiment: Antimicrobial activity against Anaerococcus prevotii by agar dilution method; method in brief: as §1
Peptostreptococcus sp. = experiment: Antimicrobial activity against Peptostreptococcus sp. by agar dilution method
Method in brief: (§3)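 Log-phase isolates were adjusted to 0.5 McFarland, and about 10^5 CFU/spot was delivered by Steers replicator. Plates were incubated anaerobically at 37°C for 48 h. MIC was the lowest concentration giving a marked growth change versus the control plate. Eubacterium lentum ATCC 43055 was the QC strain, with repeats when out of range.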

Cutibacterium acnes [8] = experiment: Antimicrobial activity against Propionibacterium acnes by agar dilution method; method in brief: as §3
Cutibacterium acnes [9] = experiment: Antimicrobial activity against Propionibacterium acnes assessed as resistant isolates by agar dilution method; method in brief: as §2
Propionibacterium [10] = experiment: Antimicrobial activity against Propionibacterium sp. by agar dilution method; method in brief: as §3
Propionibacterium [11] = experiment: Antimicrobial activity against Propionibacterium sp. assessed as resistant isolates by agar dilution method; method in brief: as §2
[12] = system: Parabacteroides distasonis; experiment: Antimicrobial activity against Bacteroides distasonis by agar dilution method
Method in brief: (§4)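 CLSI agar dilution on enriched brucella agar (5% lysed defibrinated sheep blood, 1 μg/ml vitamin K1), with drug plates made on the test day. Log-phase cells were adjusted to 0.5 McFarland, and about 10^5 CFU/spot was delivered by Steers replicator. Plates were incubated anaerobically at 37°C for 48 h. MIC was the lowest concentration giving a marked growth change versus the control plate. Controls were B. fragilis ATCC 25285 and B. thetaiotaomicron ATCC 29741.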

Bacteroides caccae [13] = experiment: Antimicrobial activity against Bacteroides caccae assessed as resistant isolates by agar dilution method
Method in brief: (§5)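 CLSI agar dilution on enriched brucella agar (5% lysed defibrinated sheep blood, 1 μg/ml vitamin K1), plates made on test day. Log-phase inocula adjusted to 0.5 McFarland; about 10^5 CFU/spot by Steers replicator. Incubated anaerobically at 37°C for 48 h. MIC was the lowest concentration giving a marked change in growth versus the drug-free control plate. Resistance rates used CLSI anaerobe breakpoints. Controls were B. fragilis ATCC 25285 and B. thetaiotaomicron ATCC 29741.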

Bacteroides caccae [14] = experiment: Antimicrobial activity against Bacteroides caccae by agar dilution method; method in brief: as §4
[15] = system: Parabacteroides distasonis; experiment: Antimicrobial activity against Bacteroides distasonis assessed as resistant isolates by agar dilution method; method in brief: as §5
Bacteroides fragilis [16] = experiment: Antimicrobial activity against Bacteroides fragilis by agar dilution method; method in brief: as §4
Bacteroides fragilis [17] = experiment: Antimicrobial activity against Bacteroides fragilis assessed as resistant isolates by agar dilution method; method in brief: as §5
Bacteroides ovatus [18] = experiment: Antimicrobial activity against Bacteroides ovatus by agar dilution method; method in brief: as §4
Bacteroides ovatus [19] = experiment: Antimicrobial activity against Bacteroides ovatus assessed as resistant isolates by agar dilution method; method in brief: as §5
[20] = system: Bacteroides thetaiotaomicron; experiment: Antimicrobial activity against Bacteroides thetaiotaomicron by agar dilution method; method in brief: as §4
[21] = system: Bacteroides thetaiotaomicron; experiment: Antimicrobial activity against Bacteroides thetaiotaomicron assessed as resistant isolates by agar dilution method; method in brief: as §5
Bacteroides uniformis [22] = experiment: Antimicrobial activity against Bacteroides uniformis by agar dilution method; method in brief: as §4
Bacteroides uniformis [23] = experiment: Antimicrobial activity against Bacteroides uniformis assessed as resistant isolates by agar dilution method; method in brief: as §5
Phocaeicola vulgatus [24] = experiment: Antimicrobial activity against Bacteroides vulgatus by agar dilution method; method in brief: as §4
Phocaeicola vulgatus [25] = experiment: Antimicrobial activity against Bacteroides vulgatus assessed as resistant isolates by agar dilution method; method in brief: as §5
Bacteroides eggerthii [26] = experiment: Antimicrobial activity against Bacteroides eggerthii by agar dilution method; method in brief: as §4
Bacteroides eggerthii [27] = experiment: Antimicrobial activity against Bacteroides eggerthii assessed as resistant isolates by agar dilution method; method in brief: as §5
Parabacteroides merdae [28] = experiment: Antimicrobial activity against Bacteroides merdae by agar dilution method; method in brief: as §4
Parabacteroides merdae [29] = experiment: Antimicrobial activity against Bacteroides merdae assessed as resistant isolates by agar dilution method; method in brief: as §5
Bacteroides nordii [30] = experiment: Antimicrobial activity against Bacteroides nordii by agar dilution method; method in brief: as §4
Bacteroides nordii [31] = experiment: Antimicrobial activity against Bacteroides nordii assessed as resistant isolates by agar dilution method; method in brief: as §5

`CN[C@H](CC(C)C)C(=O)N[C@H]1C(=O)N[C@@H](CC(N)=O)C(=O)N[C@H]2C(=O)N[C@H]3C(=O)N[C@H](C(=O)N[C@H](C(=O)O)c4cc(O)cc(O)c4-c4cc3ccc4O)[C@H](O)c3ccc(c(Cl)c3)Oc3cc2cc(c3O[C@@H]2O[C@H](CO)[C@@H](O)[C@H](O)[C@H]2O[C@H]2C[C@](C)(N)[C@H](O)[C@H](C)O2)Oc2ccc(cc2Cl)[C@H]1O` [VANCOMYCIN] showed an MIC (Clostridioides difficile) of 1 µg/mL (≈ 0.69 µM), an MIC (Clostridium perfringens) of 1 µg/mL (≈ 0.69 µM) and an MIC50 (Clostridium perfringens) of 1 µg/mL (≈ 0.69 µM). The MIC90 (Clostridium perfringens) was 2 µg/mL (≈ 1.38 µM), the MIC50 ([Clostridium] innocuum [1]) was 8 µg/mL (≈ 5.52 µM) and the MIC90 ([Clostridium] innocuum [1]) was 16 µg/mL (≈ 11 µM). The Activity ([Clostridium] innocuum [2]) was 0%, the MIC50 [3] was 8 µg/mL (≈ 5.52 µM) and the MIC90 [3] was 16 µg/mL (≈ 11 µM). The MIC50 (Clostridium subterminale) was 8 µg/mL (≈ 5.52 µM), the MIC90 (Clostridium subterminale) was 16 µg/mL (≈ 11 µM) and the MIC50 (Clostridium tertium) was 8 µg/mL (≈ 5.52 µM). The MIC90 (Clostridium tertium) was 16 µg/mL (≈ 11 µM), the MIC50 (Finegoldia magna [4]) was 1 µg/mL (≈ 0.69 µM) and the MIC90 (Finegoldia magna [4]) was 1 µg/mL (≈ 0.69 µM). For the same compound, the Activity (Finegoldia magna [5]) was 0%, the MIC50 [6] was 1 µg/mL (≈ 0.69 µM) and the MIC90 [6] was 2 µg/mL (≈ 1.38 µM). The Activity [7] was 2.4%, the MIC50 (Parvimonas micra) was 1 µg/mL (≈ 0.69 µM) and the MIC90 (Parvimonas micra) was 2 µg/mL (≈ 1.38 µM). It also gave an MIC50 (Anaerococcus prevotii) of 1 µg/mL (≈ 0.69 µM), an MIC90 (Anaerococcus prevotii) of 2 µg/mL (≈ 1.38 µM) and an MIC50 (Peptostreptococcus sp.) of 1 µg/mL (≈ 0.69 µM). The MIC90 (Peptostreptococcus sp.) was 2 µg/mL (≈ 1.38 µM), the MIC (Cutibacterium acnes [8]) was 1 µg/mL (≈ 0.69 µM) and the MIC50 (Cutibacterium acnes [8]) was 1 µg/mL (≈ 0.69 µM). The MIC90 (Cutibacterium acnes [8]) was 1 µg/mL (≈ 0.69 µM), the Activity (Cutibacterium acnes [9]) was 0% and the MIC (Propionibacterium [10]) was 1 µg/mL (≈ 0.69 µM). It also gave an MIC50 (Propionibacterium [10]) of 1 µg/mL (≈ 0.69 µM), an MIC90 (Propionibacterium [10]) of 1 µg/mL (≈ 0.69 µM) and an Activity (Propionibacterium [11]) of 0%.

For `COc1c(N2C[C@@H]3CCCN[C@@H]3C2)c(F)cc2c(=O)c(C(=O)O)cn(C3CC3)c12` [MOXIFLOXACIN], the MIC50 [12] was 8 µg/mL (≈ 19.9 µM), the MIC90 [12] was 16 µg/mL (≈ 39.9 µM) and the Activity (Bacteroides caccae [13]) was 50%. It also gave an MIC50 (Bacteroides caccae [14]) of 4 µg/mL (≈ 9.96 µM), an MIC90 (Bacteroides caccae [14]) of 16 µg/mL (≈ 39.9 µM) and an Activity [15] of 53.3%. The MIC50 (Bacteroides fragilis [16]) was 1 µg/mL (≈ 2.49 µM), the MIC90 (Bacteroides fragilis [16]) was 8 µg/mL (≈ 19.9 µM) and the Activity (Bacteroides fragilis [17]) was 29.3%. The MIC50 (Bacteroides ovatus [18]) was 2 µg/mL (≈ 4.98 µM), the MIC90 (Bacteroides ovatus [18]) was 32 µg/mL (≈ 79.7 µM) and the Activity (Bacteroides ovatus [19]) was 40%. It also gave an MIC50 [20] of 4 µg/mL (≈ 9.96 µM), an MIC90 [20] of 32 µg/mL (≈ 79.7 µM) and an Activity [21] of 30.8%. For the same compound, the MIC50 (Bacteroides uniformis [22]) was 4 µg/mL (≈ 9.96 µM), the MIC90 (Bacteroides uniformis [22]) was 64 µg/mL (≈ 159 µM) and the Activity (Bacteroides uniformis [23]) was 14.3%. It also gave an MIC50 (Phocaeicola vulgatus [24]) of 8 µg/mL (≈ 19.9 µM), an MIC90 (Phocaeicola vulgatus [24]) of 64 µg/mL (≈ 159 µM) and an Activity (Phocaeicola vulgatus [25]) of 48.4%. It also gave an MIC50 (Bacteroides eggerthii [26]) of 2 µg/mL (≈ 4.98 µM), an MIC90 (Bacteroides eggerthii [26]) of 16 µg/mL (≈ 39.9 µM) and an Activity (Bacteroides eggerthii [27]) of 40%. The MIC50 (Parabacteroides merdae [28]) was 2 µg/mL (≈ 4.98 µM), the MIC90 (Parabacteroides merdae [28]) was 16 µg/mL (≈ 39.9 µM) and the Activity (Parabacteroides merdae [29]) was 40%. It also gave an MIC50 (Bacteroides nordii [30]) of 2 µg/mL (≈ 4.98 µM), an MIC90 (Bacteroides nordii [30]) of 16 µg/mL (≈ 39.9 µM) and an Activity (Bacteroides nordii [31]) of 40%. The Activity (Finegoldia magna [5]) was 40%, the Activity [7] was 14.8% and the MIC50 (Anaerococcus prevotii) was 0.5 µg/mL (≈ 1.25 µM). For the same compound, the MIC90 (Anaerococcus prevotii) was 16 µg/mL (≈ 39.9 µM), the MIC50 (Peptostreptococcus sp.) was 0.5 µg/mL (≈ 1.25 µM) and the MIC90 (Peptostreptococcus sp.) was 16 µg/mL (≈ 39.9 µM). The MIC50 (Cutibacterium acnes [8]) was 0.25 µg/mL (≈ 0.623 µM), the MIC90 (Cutibacterium acnes [8]) was 0.5 µg/mL (≈ 1.25 µM) and the Activity (Cutibacterium acnes [9]) was 0%. The MIC (Propionibacterium [10]) was 0.25 µg/mL (≈ 0.623 µM), the MIC50 (Propionibacterium [10]) was 0.25 µg/mL (≈ 0.623 µM) and the MIC90 (Propionibacterium [10]) was 0.5 µg/mL (≈ 1.25 µM). The Activity (Propionibacterium [11]) was 0%.
